Source: ChEMBL document CHEMBL1156162, “Investigating the anti-proliferative activity of styrylazanaphthalenes and azanaphthalenediones” (Bioorg Med Chem, 2010)

Assays:
[1] = system: SK-N-MC; assay: Cytotoxicity against human SK-N-MC cells after 72 hrs by MTT assay; assay type: functional, cell-based
How it was run: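 SK-N-MC cells in MEM with 10% FBS, pyruvate, non-essential amino acids, glutamine, antibiotics and fungizone. Seeded 24 h before treatment, then 72 h with varying concentrations. MTT (5 mg/mL stock) added for 2 h at 37 °C, followed by lysis and OD at 570 nm. IC50 derived; triplicate wells, experiments repeated 3–7 times.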

[2] = Lipophilicity, log K by RT-HPLC method; assay type: physicochemical
How it was run: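 RP-HPLC on a C18 column (5 µm, 4.6 × 250 mm) with photodiode array detection, column at 30 °C and samples at 10 °C. Lipophilicity expressed as capacity factor k and calculated log k.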

[3] = system: NIH3T3 (Mus musculus); assay: Cytotoxicity against mouse NIH/3T3 cells assessed as IC50
[4] = system: HCT-116; assay: Cytotoxicity against human HCT116 cells after 24 to 96 hrs by MTS assay; assay type: functional, cell-based
How it was run: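 HCT116 cells grown as monolayers in DMEM with 12% FBS and antibiotics at 37 °C, 5% CO2. Seeded at 3.5×10³, 7×10³ or 9×10³ cells/well, cultured 18 h, then exposed to 0.58 or 46 µmol/L final for 24, 48 or 96 h at 37 °C. Medium replaced with phenol red-free DMEM, MTS added for 1 h, absorbance read at 490 nm.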

[5] = Cytotoxicity against mouse NIH/3T3 cells assessed as viable cells after 72 hrs by MTT assay; assay type: cell-based; settings: NIH3T3, 72 h
[6] = system: HCT-116; assay: Cytotoxicity against human HCT116 cells assessed as decrease in survival fraction of cells at 0.58 uM after 24 hrs by colonogenic assay; assay type: functional
How it was run: (§1)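 HCT116 cells (8.5×10⁴ or 2.1×10⁵) were seeded in 35-mm dishes and held 18 h, then exposed to 0.58 or 46 µM in medium for 24 h or 96 h. Cells were trypsinised and re-seeded drug-free, then grown 9 days at 37 °C. Colonies were fixed in ethanol, stained with crystal violet, and those of ≥50 cells counted. Survival fraction was taken relative to untreated cells; means of 3 or 2 experiments.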

[7] = system: HCT-116; assay: Cytotoxicity against human HCT116 cells assessed as decrease in survival fraction of cells at 46 uM after 24 hrs by colonogenic assay; assay type: functional; how it was run: as §1
[8] = system: HCT-116; assay: Cytotoxicity against human HCT116 cells assessed as decrease in survival fraction of cells at 0.58 uM after 96 hrs by colonogenic assay; assay type: functional; how it was run: as §1
[9] = system: HCT-116; assay: Cytotoxicity against human HCT116 cells assessed as decrease in survival fraction of cells at 46 uM after 96 hrs by colonogenic assay; assay type: functional; how it was run: as §1
[10] = system: NIH3T3 (Mus musculus); assay: Cytotoxicity against mouse NIH/3T3 cells assessed as IC50; remark: listed apart in the source
[11] = system: L1210; assay: Antiproliferative activity against mouse L1210 cells; assay type: functional, cell-based

| SMILES | IC50 [1] | log K [2] | IC50 [4] | further results |
| --- | --- | --- | --- | --- |
| O=c1[nH]c(/C=C/c2ccc(Br)cc2)nc2ccc([N+](=O)[O-])cc12 | > 6.25 µM | 1.675 |  |  |
| COc1cccc(/C=C/c2nc(Cl)c3ccccc3n2)c1 | 5.28 µM | 1.183 |  | IC50 [3]: > 100 µM |
| O=c1[nH]c(/C=C/c2ccc(O)c(O)c2O)nc2ccccc12 |  | 0.551 | > 46 µM |  |
| Clc1nc(/C=C/c2ccccc2)nc2ccccc12 | 4.96 µM | 1.109 |  | IC50 [5]: 3.04 µM |
| O=c1[nH]c(/C=C/c2ccccc2Br)nc2ccccc12 | > 6.25 µM | 1.483 | > 46 µM |  |
| Cc1nc2ccc([N+](=O)[O-])cc2c(=O)n1C(N)=O | > 6.25 µM | 0.958 | > 92 µM |  |
| COc1cccc2c1C(=O)c1c(O)c3c(c(O)c1C2=O)C[C@@](O)(C(=O)CO)C[C@@H]3O[C@H]1C[C@H](N)[C@H](O)[C@H](C)O1 [DOXORUBICIN] | 0.12 µM |  | 5.95 µM |  |
| COc1ccc(/C=C/c2nc3ccccc3c(=O)[nH]2)cc1 | > 6.25 µM | 1.135 | > 46 µM | IC50 [3]: > 100 µM |
| O=Cc1ccc(/C=C/c2nc3ccccc3c(=O)[nH]2)cc1 | > 6.25 µM | 1.035 |  |  |
| COc1cccc(/C=C/c2nc3ccccc3c(=O)[nH]2)c1 | 5.13 µM | 1.184 |  |  |
| CC(=O)C1=CC(=O)c2nc(C)ccc2C1=O |  |  | 10.9 µM | Activity [6]: 1.07; Activity [7]: 0.04; Activity [8]: 0.21; Activity [9]: 0 |
| COc1ccc(/C=C/c2nc(Cl)c3ccccc3n2)cc1 | 4.34 µM | 1.134 |  | IC50 [3]: > 100 µM |
| O=c1[nH]c(/C=C/c2ccccc2)nc2ccccc12 | 1.39 µM | 1.115 | 2.53 µM | IC50 [5]: 2.4 µM |
| COc1ccccc1/C=C/c1nc(Cl)c2ccccc2n1 | 0.58 µM | 1.365 | 9.4 µM | Activity [6]: 0.43; Activity [7]: 0.03; Activity [8]: 0; Activity [9]: 0; IC50 [3]: > 100 µM; IC50 [10]: > 100 µM |
| O=c1[nH]c(/C=C/c2cccc(Br)c2)nc2ccccc12 | > 6.25 µM | 1.59 |  |  |
| Oc1cccc2ccc(/C=C/c3ccc(Cl)cc3)nc12 | 0.7 µM | 1.539 |  |  |
| CC(=O)NC1=CC(=O)c2cnc(C)nc2C1=O |  | 0.017 | 17 µM | Activity [6]: 1.2; Activity [7]: 0; Activity [8]: 0.26; Activity [9]: 0 |
| COc1ccc(/C=C/c2nc(Cl)c3ccccc3n2)c(OC)c1 | 1.75 µM | 1.195 | 23 µM | IC50 [3]: 34.1 µM |
| COc1ccc2nc(/C=C/c3ccccc3)[nH]c(=O)c2c1 |  |  |  | IC50 [11]: 3.59 µM |
| CC(=O)N(O)CCCCCNC(=O)CCC(=O)N(O)CCCCCNC(=O)CCC(=O)N(O)CCCCCN [DEFEROXAMINE] | 9.89 µM |  |  |  |
| O=c1[nH]c(/C=C/c2cccc(Cl)c2)nc2ccccc12 | > 6.25 µM | 1.506 |  |  |
| COc1ccc(/C=C/c2nc3ccccc3c(=O)[nH]2)c(OC)c1 | > 6.25 µM | 1.198 |  |  |
| Cc1nc2ccccc2c(=O)n1C(N)=O | > 6.25 µM | 0.553 | > 600 µM |  |
| COc1ccccc1/C=C/c1nc2ccccc2c(=O)[nH]1 | 2.88 µM | 1.151 | 1.58 µM | IC50 [5]: 1.17 µM |
| O=c1[nH]c(/C=C/c2ccc(Br)cc2)nc2ccccc12 | 2.85 µM | 1.593 |  |  |
